In ChEMBL document CHEMBL3861950, “Design, synthesis and evaluation of novel 19F magnetic resonance sensitive protein tyrosine phosphatase inhibitors” (Medchemcomm, 2016) one finds IC50 data, which are given here for 14 compounds.

The structures appear in SMILES notation.

Experiment [1] concerns the target T1, Tyrosine-protein phosphatase non-receptor type 22 (Homo sapiens, UniProt Q9Y2R2).
T1 sequence (Q9Y2R2 whole entry): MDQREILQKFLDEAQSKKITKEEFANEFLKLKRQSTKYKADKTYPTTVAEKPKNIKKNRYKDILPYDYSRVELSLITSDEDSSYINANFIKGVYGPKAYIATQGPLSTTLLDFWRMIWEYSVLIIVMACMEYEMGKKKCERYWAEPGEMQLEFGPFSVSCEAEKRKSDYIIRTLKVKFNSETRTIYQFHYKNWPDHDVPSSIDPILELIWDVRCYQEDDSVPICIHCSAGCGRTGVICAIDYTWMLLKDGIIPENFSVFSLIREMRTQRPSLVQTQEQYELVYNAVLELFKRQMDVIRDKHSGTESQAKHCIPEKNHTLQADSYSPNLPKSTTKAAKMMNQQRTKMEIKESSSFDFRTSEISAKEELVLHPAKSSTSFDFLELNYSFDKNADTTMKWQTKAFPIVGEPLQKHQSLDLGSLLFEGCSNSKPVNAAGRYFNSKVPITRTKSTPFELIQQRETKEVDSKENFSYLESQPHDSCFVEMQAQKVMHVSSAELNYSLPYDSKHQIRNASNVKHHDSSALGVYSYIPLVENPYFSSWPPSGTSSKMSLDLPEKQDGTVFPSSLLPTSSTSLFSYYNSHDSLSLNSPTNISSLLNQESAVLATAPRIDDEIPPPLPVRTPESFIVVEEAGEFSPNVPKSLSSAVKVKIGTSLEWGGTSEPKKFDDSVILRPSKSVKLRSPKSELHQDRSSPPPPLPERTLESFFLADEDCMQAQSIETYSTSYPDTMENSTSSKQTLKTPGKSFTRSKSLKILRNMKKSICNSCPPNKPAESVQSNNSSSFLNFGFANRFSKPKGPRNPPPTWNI
The experiment in a line: Inhibition of recombinant LYP (unknown origin) using pNPP as substrate by spectrophotometric method. In short, it runs like this: (§1)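 Recombinant PTP prepared in-house, assayed with pNPP substrate in 50 mM 3,3-dimethylglutarate buffer pH 7.0 containing 1 mM EDTA and 150 mM NaCl at 25 °C, in 96-well format. p-Nitrophenol product was quantified by absorbance at 405 nm. Non-enzymatic pNPP hydrolysis was corrected using a no-enzyme control.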

The target in experiment [2] is Tyrosine-protein phosphatase non-receptor type 13 (Homo sapiens, UniProt Q12923). Put plainly: Inhibition of recombinant FAP1 (unknown origin) using pNPP as substrate by spectrophotometric method. In outline:
as §1

The target in experiment [3] is T2, Tyrosine-protein phosphatase non-receptor type 1 (Homo sapiens, UniProt P18031).
T2 sequence (P18031 whole entry): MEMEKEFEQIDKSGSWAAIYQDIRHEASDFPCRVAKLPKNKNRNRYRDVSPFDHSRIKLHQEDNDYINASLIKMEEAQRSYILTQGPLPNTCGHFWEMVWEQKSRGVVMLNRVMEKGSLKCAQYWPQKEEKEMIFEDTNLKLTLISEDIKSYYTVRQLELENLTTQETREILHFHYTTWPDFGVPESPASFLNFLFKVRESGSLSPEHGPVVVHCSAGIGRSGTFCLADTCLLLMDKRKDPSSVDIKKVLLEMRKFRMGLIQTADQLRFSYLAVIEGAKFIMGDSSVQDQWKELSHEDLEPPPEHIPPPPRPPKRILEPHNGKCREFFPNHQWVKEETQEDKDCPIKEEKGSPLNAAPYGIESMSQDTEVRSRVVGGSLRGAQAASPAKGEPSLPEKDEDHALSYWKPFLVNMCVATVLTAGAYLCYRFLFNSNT
Put plainly: Inhibition of recombinant PTP1B (unknown origin) using pNPP as substrate by spectrophotometric method. In outline: as §1

For experiment [4], the target named is T3, Receptor-type tyrosine-protein phosphatase C (Homo sapiens, UniProt P08575).
T3 sequence (P08575 whole entry): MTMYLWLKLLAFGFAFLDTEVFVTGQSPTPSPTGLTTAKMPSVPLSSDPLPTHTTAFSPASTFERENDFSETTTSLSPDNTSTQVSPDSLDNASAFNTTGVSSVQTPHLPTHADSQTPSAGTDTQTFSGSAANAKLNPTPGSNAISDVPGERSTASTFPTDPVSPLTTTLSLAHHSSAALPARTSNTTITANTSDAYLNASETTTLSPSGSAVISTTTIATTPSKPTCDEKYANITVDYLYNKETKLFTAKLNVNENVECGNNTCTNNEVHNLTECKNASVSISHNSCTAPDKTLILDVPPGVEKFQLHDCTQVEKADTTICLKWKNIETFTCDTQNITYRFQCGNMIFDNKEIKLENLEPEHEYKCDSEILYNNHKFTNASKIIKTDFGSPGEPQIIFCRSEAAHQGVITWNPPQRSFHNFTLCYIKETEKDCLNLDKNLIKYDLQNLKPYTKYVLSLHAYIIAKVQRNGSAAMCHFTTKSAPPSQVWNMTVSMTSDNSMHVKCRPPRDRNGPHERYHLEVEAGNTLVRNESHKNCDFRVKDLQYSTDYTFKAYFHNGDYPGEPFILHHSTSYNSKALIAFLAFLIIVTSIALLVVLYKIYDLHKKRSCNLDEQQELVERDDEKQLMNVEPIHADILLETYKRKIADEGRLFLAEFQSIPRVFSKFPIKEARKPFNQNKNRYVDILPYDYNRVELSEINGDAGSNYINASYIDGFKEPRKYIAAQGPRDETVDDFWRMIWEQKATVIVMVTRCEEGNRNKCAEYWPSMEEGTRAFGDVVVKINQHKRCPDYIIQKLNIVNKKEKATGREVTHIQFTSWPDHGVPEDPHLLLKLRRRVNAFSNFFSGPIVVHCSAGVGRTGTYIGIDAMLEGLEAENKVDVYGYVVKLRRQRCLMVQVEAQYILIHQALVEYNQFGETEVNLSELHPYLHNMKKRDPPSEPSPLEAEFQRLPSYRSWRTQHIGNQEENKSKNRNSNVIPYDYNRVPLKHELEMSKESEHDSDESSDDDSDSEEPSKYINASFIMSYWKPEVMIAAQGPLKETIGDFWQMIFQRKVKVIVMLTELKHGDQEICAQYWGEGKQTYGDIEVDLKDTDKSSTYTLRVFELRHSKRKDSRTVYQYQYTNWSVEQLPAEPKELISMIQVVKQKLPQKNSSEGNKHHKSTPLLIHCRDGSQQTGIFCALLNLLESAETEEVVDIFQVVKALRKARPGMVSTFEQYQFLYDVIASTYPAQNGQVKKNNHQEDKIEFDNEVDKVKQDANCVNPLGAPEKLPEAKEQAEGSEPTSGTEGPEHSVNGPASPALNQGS
The experiment in a line: Inhibition of recombinant CD45 (unknown origin) using pNPP as substrate by spectrophotometric method. In short, it runs like this: as §1

A short description of experiment [5]: Inhibition of recombinant Mycobacterium tuberculosis PTPB using pNPP as substrate by spectrophotometric method. In short, it runs like this: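 Recombinant enzyme made in-house. Substrate pNPP in 50 mM 3,3-dimethylglutarate buffer, pH 7.0, with 1 mM EDTA and 150 mM NaCl, at 25 °C, screened in 96-well format. p-Nitrophenol product read at 405 nm. Non-enzymatic pNPP hydrolysis was corrected using a control without enzyme.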

For experiment [6], the target named is T4, Tyrosine-protein phosphatase non-receptor type 11 (Homo sapiens, UniProt Q06124).
T4 sequence (Q06124 whole entry): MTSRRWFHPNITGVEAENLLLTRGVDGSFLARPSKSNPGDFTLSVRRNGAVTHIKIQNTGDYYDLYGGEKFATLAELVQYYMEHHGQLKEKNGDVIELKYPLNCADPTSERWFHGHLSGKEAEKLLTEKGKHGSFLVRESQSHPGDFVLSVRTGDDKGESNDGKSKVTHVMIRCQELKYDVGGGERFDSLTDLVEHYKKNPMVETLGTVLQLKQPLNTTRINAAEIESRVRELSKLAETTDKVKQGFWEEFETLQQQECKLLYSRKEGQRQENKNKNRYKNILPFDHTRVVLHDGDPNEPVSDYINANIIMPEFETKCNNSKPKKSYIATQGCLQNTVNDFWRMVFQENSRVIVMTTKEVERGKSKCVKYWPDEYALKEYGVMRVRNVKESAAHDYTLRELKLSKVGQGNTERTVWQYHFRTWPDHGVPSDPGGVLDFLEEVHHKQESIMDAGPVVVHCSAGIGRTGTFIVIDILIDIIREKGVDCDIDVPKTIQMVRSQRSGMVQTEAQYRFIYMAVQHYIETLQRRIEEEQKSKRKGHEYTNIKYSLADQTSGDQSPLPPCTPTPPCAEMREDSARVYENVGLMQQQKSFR
Put plainly: Inhibition of recombinant SHP2 (unknown origin) using pNPP as substrate by spectrophotometric method. In short, it runs like this:
as §1

Tyrosine-protein phosphatase non-receptor type 13, sequence (Q12923 whole entry): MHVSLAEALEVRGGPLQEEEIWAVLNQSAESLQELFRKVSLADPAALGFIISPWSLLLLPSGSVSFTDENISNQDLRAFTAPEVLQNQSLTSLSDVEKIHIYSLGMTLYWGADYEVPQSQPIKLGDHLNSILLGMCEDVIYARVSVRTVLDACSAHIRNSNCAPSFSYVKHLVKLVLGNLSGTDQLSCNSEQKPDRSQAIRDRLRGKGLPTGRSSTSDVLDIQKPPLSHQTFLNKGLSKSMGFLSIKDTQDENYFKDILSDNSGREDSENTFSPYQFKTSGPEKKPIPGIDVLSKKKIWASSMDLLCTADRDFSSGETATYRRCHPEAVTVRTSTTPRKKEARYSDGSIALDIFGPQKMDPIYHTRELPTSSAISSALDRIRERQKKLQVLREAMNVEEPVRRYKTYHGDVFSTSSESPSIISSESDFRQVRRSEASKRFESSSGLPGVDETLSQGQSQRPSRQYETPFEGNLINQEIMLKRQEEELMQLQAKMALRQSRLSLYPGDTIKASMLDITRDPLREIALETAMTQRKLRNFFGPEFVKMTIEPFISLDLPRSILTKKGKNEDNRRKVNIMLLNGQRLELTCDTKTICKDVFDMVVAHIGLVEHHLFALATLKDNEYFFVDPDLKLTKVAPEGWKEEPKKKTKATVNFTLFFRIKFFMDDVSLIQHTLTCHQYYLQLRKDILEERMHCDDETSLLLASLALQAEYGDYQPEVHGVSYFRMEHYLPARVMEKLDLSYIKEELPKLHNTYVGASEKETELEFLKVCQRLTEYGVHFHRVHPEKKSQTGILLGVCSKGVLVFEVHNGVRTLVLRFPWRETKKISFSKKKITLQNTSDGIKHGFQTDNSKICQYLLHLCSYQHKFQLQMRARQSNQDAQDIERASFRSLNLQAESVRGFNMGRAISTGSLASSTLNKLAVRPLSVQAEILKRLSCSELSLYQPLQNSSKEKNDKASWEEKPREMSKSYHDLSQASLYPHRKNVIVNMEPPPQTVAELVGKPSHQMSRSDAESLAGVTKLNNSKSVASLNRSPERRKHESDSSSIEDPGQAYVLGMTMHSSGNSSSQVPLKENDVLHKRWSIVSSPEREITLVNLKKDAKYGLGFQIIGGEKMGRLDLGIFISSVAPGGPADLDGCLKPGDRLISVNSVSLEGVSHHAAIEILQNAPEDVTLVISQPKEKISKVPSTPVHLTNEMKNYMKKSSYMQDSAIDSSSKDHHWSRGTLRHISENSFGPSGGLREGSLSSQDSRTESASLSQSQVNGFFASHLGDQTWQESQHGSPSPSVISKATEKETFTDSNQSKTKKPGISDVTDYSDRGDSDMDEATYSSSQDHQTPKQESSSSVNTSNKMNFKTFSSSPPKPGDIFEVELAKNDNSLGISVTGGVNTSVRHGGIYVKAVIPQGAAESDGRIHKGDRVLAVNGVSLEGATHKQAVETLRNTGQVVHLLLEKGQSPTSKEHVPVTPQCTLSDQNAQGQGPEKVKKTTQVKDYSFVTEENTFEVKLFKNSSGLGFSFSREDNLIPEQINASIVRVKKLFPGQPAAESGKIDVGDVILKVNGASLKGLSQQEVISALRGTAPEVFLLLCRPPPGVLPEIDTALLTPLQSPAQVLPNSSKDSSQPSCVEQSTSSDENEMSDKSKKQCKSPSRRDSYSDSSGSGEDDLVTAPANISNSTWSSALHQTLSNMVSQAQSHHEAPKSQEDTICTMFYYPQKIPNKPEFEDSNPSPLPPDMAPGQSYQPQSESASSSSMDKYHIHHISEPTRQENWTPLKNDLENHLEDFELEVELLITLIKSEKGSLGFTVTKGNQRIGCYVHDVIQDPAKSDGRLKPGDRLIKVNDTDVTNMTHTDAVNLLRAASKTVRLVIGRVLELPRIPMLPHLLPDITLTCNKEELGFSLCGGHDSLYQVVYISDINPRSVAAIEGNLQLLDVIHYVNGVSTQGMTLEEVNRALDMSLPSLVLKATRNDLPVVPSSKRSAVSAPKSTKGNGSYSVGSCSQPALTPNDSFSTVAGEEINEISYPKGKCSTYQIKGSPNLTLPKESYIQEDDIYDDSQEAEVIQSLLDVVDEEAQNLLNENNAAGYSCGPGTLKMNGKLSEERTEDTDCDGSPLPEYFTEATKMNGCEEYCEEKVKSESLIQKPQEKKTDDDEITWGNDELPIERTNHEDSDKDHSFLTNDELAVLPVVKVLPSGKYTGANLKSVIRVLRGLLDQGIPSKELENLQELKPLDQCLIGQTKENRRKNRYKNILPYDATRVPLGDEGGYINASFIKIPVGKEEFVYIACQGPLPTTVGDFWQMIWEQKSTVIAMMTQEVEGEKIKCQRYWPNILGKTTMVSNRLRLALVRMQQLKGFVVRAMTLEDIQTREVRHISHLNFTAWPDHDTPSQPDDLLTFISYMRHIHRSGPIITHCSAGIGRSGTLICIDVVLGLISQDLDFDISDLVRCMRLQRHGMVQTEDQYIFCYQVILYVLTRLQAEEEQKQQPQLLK

In general, IC50 refers to the concentration at which inhibition is half-maximal. Regarding `O=C(COc1ccc2cc(C(O)(C(F)(F)F)C(F)(F)F)c(O)cc2c1)Nc1ccc(-c2ccccc2)cc1`, the IC50 in experiment [1] was greater than 20 µM; in experiment [2], 2.8 µM; in experiment [3], greater than 20 µM; in experiment [4], 3.4 µM; in experiment [5], 4.8 µM; in experiment [6], 3.5 µM.

For `O=C(COc1ccc2cc(C(O)(C(F)(F)F)C(F)(F)F)c(O)cc2c1)Nc1nc2ccccc2s1`, the IC50 in experiment [1] was 14.3 µM; in experiment [2], 9.9 µM; in experiment [3] it was greater than 20 µM; in experiment [4], 10.9 µM; in experiment [5], 2.6 µM; in experiment [6] it was 12.8 µM.

For `O=C(COc1ccc2cc(C(O)(C(F)(F)F)C(F)(F)F)c(O)cc2c1)NC1CC1`, the IC50 in experiment [1], in experiment [2], in experiment [3], in experiment [4], in experiment [5] and in experiment [6] was greater than 20 µM each time.

Regarding `Oc1ccc(-c2ccccc2)cc1C(O)(C(F)(F)F)C(F)(F)F`, the IC50 is greater than 500 µM in experiment [1]; greater than 500 µM in experiment [2]; greater than 500 µM in experiment [3]; greater than 500 µM in experiment [4]; 351 µM in experiment [5]; 392 µM in experiment [6].

Take `O=C(COc1ccc2cc(C(O)(C(F)(F)F)C(F)(F)F)c(O)cc2c1)NCCc1ccc(Cl)cc1Cl`: the IC50 in experiment [1] came to 6.9 µM; in experiment [2], 4.3 µM; in experiment [3], 12.6 µM; in experiment [4] it was 5.2 µM; in experiment [5], 5.1 µM; in experiment [6], 6.7 µM.

`O=C(COc1ccc2cc(C(O)(C(F)(F)F)C(F)(F)F)c(O)cc2c1)NC1c2ccccc2-c2ccccc21`: the 50% inhibitory concentration (IC50) in experiment [1] was 7.5 µM; in experiment [2] it was 5.6 µM; in experiment [3] it was 13.8 µM; in experiment [4], 6.6 µM; in experiment [5], 9.4 µM; in experiment [6] it was 6.9 µM.

With `CCCNC(=O)COc1ccc2cc(C(O)(C(F)(F)F)C(F)(F)F)c(O)cc2c1`, the IC50 in experiment [1], in experiment [2], in experiment [3], in experiment [4], in experiment [5] and in experiment [6] was greater than 20 µM each time.

`O=C(COc1ccc2cc(C(O)(C(F)(F)F)C(F)(F)F)c(O)cc2c1)NCc1ccccc1`: the concentration for half-maximal inhibition (IC50) in experiment [1], in experiment [2], in experiment [3], in experiment [4], in experiment [5] and in experiment [6] was greater than 20 µM each time.

As for `O=C(COc1ccc2cc(C(O)(C(F)(F)F)C(F)(F)F)c(O)cc2c1)NC12CC3CC(CC(C3)C1)C2`, the IC50 in experiment [1] was 10.1 µM; in experiment [2], 7.4 µM; in experiment [3], 14.7 µM; in experiment [4], 7.6 µM; in experiment [5], greater than 20 µM; in experiment [6], 9 µM.

Turning to `Cc1ccc(O)c(C(O)(C(F)(F)F)C(F)(F)F)c1`, the IC50 came to 303 µM in experiment [1]; 454 µM in experiment [2]; 360 µM in experiment [3]; 207 µM in experiment [4]; 180 µM in experiment [5]; 202 µM in experiment [6].

As to `O=C(COc1ccc2cc(C(O)(C(F)(F)F)C(F)(F)F)c(O)cc2c1)Nc1ccc(N2CCOCC2)cc1`, the IC50 in experiment [1], in experiment [2], in experiment [3], in experiment [4], in experiment [5] and in experiment [6] was greater than 20 µM throughout.

On to `O=C(COc1ccc2cc(C(O)(C(F)(F)F)C(F)(F)F)c(O)cc2c1)Nc1cccc2ccccc12`, for which the IC50 is greater than 20 µM in experiment [1]; greater than 20 µM in experiment [2]; greater than 20 µM in experiment [3]; 29.1 µM in experiment [4]; 4.7 µM in experiment [5]; greater than 20 µM in experiment [6].

In the case of `COc1ccc(CNC(=O)COc2ccc3cc(C(O)(C(F)(F)F)C(F)(F)F)c(O)cc3c2)cc1OC`, the IC50 is greater than 20 µM in experiment [1]; greater than 20 µM in experiment [2]; greater than 20 µM in experiment [3]; greater than 20 µM in experiment [4]; 18.1 µM in experiment [5]; greater than 20 µM in experiment [6].

Consider `O=C(COc1ccc2cc(C(O)(C(F)(F)F)C(F)(F)F)c(O)cc2c1)Nc1ccccc1`, for which the 50% inhibitory concentration (IC50) in experiment [1] was greater than 20 µM; in experiment [2], greater than 20 µM; in experiment [4], greater than 20 µM; in experiment [5], 14.4 µM; in experiment [6] it was 19 µM.
